Data reported in ChEMBL document CHEMBL1124252, “Structure-activity relationships in 1,4-benzodioxan-related compounds. Investigation on the role of the dehydrodioxane ring on alpha 1-adrenoreceptor blocking activity” (J Med Chem, 1988).

What was measured:
[1] = target: T1, Adrenergic receptor alpha-2 (Rattus norvegicus, UniProt P22086+P19328+P22909); assay: Alpha-2 adrenergic receptor blocking activity against clonidine-induced depression of the twitch response in prostatic portion of rat vas deferens; format: tissue-based
T1 sequence (P22086 whole entry): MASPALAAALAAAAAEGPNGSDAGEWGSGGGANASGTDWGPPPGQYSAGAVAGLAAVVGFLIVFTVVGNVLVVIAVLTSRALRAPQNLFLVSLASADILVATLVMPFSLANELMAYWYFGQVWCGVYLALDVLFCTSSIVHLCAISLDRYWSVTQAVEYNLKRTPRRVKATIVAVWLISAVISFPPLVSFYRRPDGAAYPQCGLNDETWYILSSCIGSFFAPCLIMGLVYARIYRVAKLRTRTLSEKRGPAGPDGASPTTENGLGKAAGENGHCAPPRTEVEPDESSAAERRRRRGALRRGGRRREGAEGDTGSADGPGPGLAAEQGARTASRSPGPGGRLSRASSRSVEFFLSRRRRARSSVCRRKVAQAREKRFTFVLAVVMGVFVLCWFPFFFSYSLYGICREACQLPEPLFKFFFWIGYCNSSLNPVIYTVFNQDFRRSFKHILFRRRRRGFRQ
T1 sequence (P19328 whole entry): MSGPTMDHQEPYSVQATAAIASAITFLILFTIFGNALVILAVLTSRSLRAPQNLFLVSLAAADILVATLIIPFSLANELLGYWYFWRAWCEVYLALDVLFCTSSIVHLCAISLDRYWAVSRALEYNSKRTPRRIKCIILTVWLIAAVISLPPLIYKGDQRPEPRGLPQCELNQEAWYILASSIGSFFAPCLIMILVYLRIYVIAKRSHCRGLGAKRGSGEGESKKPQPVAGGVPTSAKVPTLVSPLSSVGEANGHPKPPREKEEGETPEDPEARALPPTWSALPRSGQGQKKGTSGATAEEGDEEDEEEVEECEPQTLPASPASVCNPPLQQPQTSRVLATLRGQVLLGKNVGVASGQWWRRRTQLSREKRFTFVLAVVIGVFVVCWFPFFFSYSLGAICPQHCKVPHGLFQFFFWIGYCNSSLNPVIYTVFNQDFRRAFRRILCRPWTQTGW
T1 sequence (P22909 whole entry): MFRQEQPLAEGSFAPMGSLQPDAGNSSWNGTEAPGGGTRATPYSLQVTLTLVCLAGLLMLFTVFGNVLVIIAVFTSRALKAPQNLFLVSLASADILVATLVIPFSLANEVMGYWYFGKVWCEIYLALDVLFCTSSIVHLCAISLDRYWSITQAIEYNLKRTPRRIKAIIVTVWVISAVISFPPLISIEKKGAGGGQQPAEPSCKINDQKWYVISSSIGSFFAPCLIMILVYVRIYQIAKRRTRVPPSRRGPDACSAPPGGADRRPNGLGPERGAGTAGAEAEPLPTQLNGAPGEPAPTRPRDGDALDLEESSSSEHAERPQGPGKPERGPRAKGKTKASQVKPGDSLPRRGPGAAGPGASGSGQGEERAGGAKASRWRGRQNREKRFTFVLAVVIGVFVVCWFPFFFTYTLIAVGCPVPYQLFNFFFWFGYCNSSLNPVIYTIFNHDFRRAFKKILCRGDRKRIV
Outline: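 Prostatic halves (12 mm) from male albino rat vas deferens, Krebs with propranolol 1 μM and cocaine 10 μM, 0.5–0.8 g tension, field-stimulated at 0.1 Hz, 3-ms pulses, 10-35 V. After ≥1 h equilibration, cumulative clonidine curves on twitch inhibition before and after 30 min antagonist. Dose ratios taken at 50% twitch inhibition; pA2 via Schild plot, slope constrained to -1.0.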

[2] = target: T2, Adrenergic receptor alpha-1 (Rattus norvegicus, UniProt P15823+P23944+P43140); assay: Alpha-1 adrenergic receptor blocking activity against norepinephrine-induced contraction in epididymal portion of rat vas deferens; format: tissue-based
T2 sequence (P15823 whole entry): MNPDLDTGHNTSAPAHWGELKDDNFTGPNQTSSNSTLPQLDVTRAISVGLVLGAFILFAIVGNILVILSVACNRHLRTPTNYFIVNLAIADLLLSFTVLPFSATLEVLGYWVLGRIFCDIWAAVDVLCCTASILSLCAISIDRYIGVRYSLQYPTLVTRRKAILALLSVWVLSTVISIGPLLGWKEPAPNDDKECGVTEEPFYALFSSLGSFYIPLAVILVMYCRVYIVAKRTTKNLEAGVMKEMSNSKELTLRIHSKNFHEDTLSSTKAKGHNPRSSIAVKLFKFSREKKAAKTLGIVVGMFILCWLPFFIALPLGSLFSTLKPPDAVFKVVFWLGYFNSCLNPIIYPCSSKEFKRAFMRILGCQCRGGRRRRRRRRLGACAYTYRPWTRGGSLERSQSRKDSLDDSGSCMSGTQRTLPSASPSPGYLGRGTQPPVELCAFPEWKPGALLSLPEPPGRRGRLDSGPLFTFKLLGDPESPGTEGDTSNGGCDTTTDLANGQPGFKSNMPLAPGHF
T2 sequence (P23944 whole entry): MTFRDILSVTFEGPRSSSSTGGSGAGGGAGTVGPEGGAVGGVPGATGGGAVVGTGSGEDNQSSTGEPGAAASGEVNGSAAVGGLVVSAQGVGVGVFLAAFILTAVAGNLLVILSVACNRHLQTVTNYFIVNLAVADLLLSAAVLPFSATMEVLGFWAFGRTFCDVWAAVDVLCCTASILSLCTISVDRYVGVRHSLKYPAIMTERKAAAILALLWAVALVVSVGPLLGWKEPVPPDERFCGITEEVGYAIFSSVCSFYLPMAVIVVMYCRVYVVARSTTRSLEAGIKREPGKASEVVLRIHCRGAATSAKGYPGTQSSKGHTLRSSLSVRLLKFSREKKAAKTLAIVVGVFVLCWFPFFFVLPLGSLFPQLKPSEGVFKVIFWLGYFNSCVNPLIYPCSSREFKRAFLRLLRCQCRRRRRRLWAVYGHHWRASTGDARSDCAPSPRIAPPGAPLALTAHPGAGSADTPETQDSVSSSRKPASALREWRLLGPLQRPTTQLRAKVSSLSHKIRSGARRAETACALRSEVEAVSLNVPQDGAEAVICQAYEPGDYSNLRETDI
T2 sequence (P43140 whole entry): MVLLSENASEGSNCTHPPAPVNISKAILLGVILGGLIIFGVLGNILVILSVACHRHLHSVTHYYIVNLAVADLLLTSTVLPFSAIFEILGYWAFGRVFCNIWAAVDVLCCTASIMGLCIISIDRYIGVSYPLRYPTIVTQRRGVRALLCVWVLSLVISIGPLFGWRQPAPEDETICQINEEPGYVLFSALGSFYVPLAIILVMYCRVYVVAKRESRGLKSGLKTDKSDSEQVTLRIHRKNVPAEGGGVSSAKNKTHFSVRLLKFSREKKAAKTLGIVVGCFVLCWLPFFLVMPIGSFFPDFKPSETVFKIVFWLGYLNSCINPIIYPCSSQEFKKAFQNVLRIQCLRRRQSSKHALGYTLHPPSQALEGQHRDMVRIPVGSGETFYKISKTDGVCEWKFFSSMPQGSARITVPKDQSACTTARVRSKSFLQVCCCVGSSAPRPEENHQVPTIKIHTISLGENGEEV
Outline: (§1)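 Epididymal halves (14 mm) of vas deferens from male albino rats (175-200 g), Krebs with propranolol 1 μM and cocaine 10 μM, 0.4 g tension. Equilibrated ≥1 h; cumulative norepinephrine curves, first discarded, second control, third after 30 min antagonist. Time-control tissues run in parallel. pA2 from Schild plots constrained to slope -1.0, each concentration tested five times.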

[3] = target: Adrenergic receptor alpha (Rattus norvegicus) (UniProt P15823+P23944+P43140+P22086+P19328+P22909); assay: The alpha-1/alpha-2 selectivity ratio is the antilog of the difference between pA2 values at alpha-1 and alpha-2 adrenoceptors
[4] = target: T2, Adrenergic receptor alpha-1; assay: Alpha-1-Adrenoceptor blocking activity against norepinephrine-induced contraction in epididymal portion of rat vas deferens; format: functional, tissue-based; outline: as §1

| pA2 [1] | pA2 [2] | Selectivity [3] | pA2 [4] | SMILES |
| --- | --- | --- | --- | --- |
| 7.05 |  | 141 | 9.2 | COc1cccc(OC)c1OCCNC[C@@H]1CCc2ccccc2O1 |
| 6.28 | 7.97 | 49 |  | COc1cccc(OC)c1OCCNC[C@@H]1COc2ccccc2C1 |
| 6.04 |  | 4 | 6.6 | COc1cccc(OC)c1OCCNCc1cc2ccccc2[nH]1 |
| 6.09 | 7.94 | 71 |  | COc1cccc(OC)c1OCCNC[C@@H]1COc2ccccc2S1 |
| 6.63 | 9.24 | 407 |  | COc1cccc(OC)c1OCCNCC1COc2ccccc2O1 (stereo not given) |
| 6.41 | 7.33 | 8 |  | COc1cccc(OC)c1OCCNCc1cccc2ccccc12 |
| 6.52 | 8.93 | 257 |  | COc1cccc(OC)c1OCCNC[C@@H]1COc2ccccc2C1=O |
| 6.53 | 8.89 | 229 |  | COc1cccc(OC)c1OCCNC[C@@H]1CSc2ccccc2C1=O |
| 6.4 | 7.75 | 22 |  | COc1cccc(OC)c1OCCNCc1ccc2ccccc2c1 |

Second part, the compound before the results:

| SMILES | pA2 [1] | pA2 [2] | Selectivity [3] | pA2 [4] |
| --- | --- | --- | --- | --- |
| COc1cccc(OC)c1OCCNC[C@@H]1COc2ccccc2[C@@H]1O | 6.1 | 7.22 | 13 |  |
| COc1cccc(OC)c1OCCNC[C@@H]1CSc2ccccc2O1 | 6.15 | 9.05 | 469 |  |
| COc1cccc(OC)c1OCCNC[C@@H]1COc2ccccc2[C@H]1O | 6.09 | 7.33 | 17 |  |
| COc1cccc(OC)c1OCCNC[C@@H]1C[S@@+]([O-])c2ccccc2O1 (relative stereo) | 6.24 | 7.71 | 30 |  |
| COc1cccc(OC)c1OCCNC[C@@H]1CS(=O)(=O)c2ccccc2O1 | 5.8 |  | 6 | 6.6 |
| COc1cccc(OC)c1OCCNC[C@@H]1C[S@+]([O-])c2ccccc2O1 (relative stereo) | 6.24 | 7.54 | 20 |  |
